Sampled rows, rich in hits. Any-hit rate of the full collection: about 4%.
TAAR1 ag = human TAAR1 agonists, primary screen, Fluo-8 calcium fluorescence, CHO RD-HGA16 cells. Trace amine-associated receptor 1 (Homo sapiens), Q96RJ0. 360,000 compounds, 0.99% hits. vehicle wells 0%, saturating PEA agonist 100%. activation, % at 3 µM. AID 624467, 2012;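 active = activation above the mean activation of all test compounds in the run plus 3 SD, cut at about 38% in these data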
Target sequence (Q96RJ0 whole entry, looked up): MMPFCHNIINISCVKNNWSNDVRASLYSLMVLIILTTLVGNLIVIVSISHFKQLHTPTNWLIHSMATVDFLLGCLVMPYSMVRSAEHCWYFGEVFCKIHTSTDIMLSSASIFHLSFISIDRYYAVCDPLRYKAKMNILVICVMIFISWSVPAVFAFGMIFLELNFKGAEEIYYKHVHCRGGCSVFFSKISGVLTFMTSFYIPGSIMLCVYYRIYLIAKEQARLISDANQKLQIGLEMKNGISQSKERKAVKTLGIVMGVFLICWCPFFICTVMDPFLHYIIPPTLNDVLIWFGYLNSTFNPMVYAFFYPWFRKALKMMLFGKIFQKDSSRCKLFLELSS
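Assay system – CHO-derived RD-HGA16 cells with stable Gα16 and human TAAR1 · Compound dosing – one-point dosing at 3 µM (nominal) · Incubation – 17-24 h seeding, 75 min 37 °C dye, 30 min RT · Measured by – kinetic Fluo-8 calcium fluorescence · Control set – DMSO vehicle as 0%, PEA at EC100 as 100% · Repeats – single well for each compound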
NTR1 ag = agonists of human NTR1, primary screen, imaging, U2OS cells, beta-arrestin-GFP, high content | Neurotensin receptor type 1 (Homo sapiens), P30989 | NTR1-U2OS beta-arrestin-GFP spot imaging, agonist mode | activation, % at 20 µM | 330,000 compounds, 0.17% hits | AID 493036, 2011;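 active = activation at or above 40% of the spot to cytoplasm intensity ratio, with at least 20 cells analyzed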
TAAR1 antagonist = human TAAR1 antagonists, primary screen, Fluo-8 calcium fluorescence, CHO RD-HGA16 cells; 360,000 compounds, 1.5% hits; inhibition, % at 3 µM; Trace amine-associated receptor 1 (Homo sapiens), Q96RJ0; AID 624466, 2012; antagonist;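 active = inhibition above a per-plate cutoff, the mean inhibition of test compounds on that plate plus 3 SD, cut at about 49% in these data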
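System: CHO RD-HGA16 cells bearing hTAAR1. Reagent: EC80 β-phenethylamine stimulus. Schedule: seeding 17-24 h prior, 75-min 37 °C, 30-min RT dye loading. Signal: Fluo-8 intracellular calcium dye fluorescence, real-time kinetic reads. Read-out: % inhibition from peak post-agonist over basal fluorescence ratio. Benchmarks: vehicle wells and EC80 agonist wells. Replicates: n of 1.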
CHO parental Ca = ATP-evoked calcium signal inhibitors, parental CHO, primary screen, counter-screen for OX1R antagonist project, cell-based, fluorescence, Fluo-8 calcium dye. parental CHO-K1, ATP-induced calcium, Fluo-8 fluorescence. inhibition, % at 5.6 µM. 330,000 compounds, 0.63% hits;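 active = inhibition above that plate's mean sample inhibition plus 3 SD, cut at about 26% in these data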
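Assay system – parental CHO cells · Reagent – ATP stimulus · Detection – intracellular calcium via Fluo-8 no-wash fluorescent dye · Evaluation – percent inhibition of ATP-evoked calcium rise, normalized to controls · Controls – ATP wells versus no-ATP DMSO wells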
OX1R antag-1 = OX1R (HCRTR1) antagonists, primary screen, fluorescence, CHO/OX1R cells, Fluo-8 calcium, orexin A. inhibition, % at 5 µM. 330,000 compounds, 0.43% hits. Orexin/Hypocretin receptor type 1 (Homo sapiens), O43613. Fluo-8 calcium fluorescence;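 active = inhibition above its plate's threshold, mean inhibition of all tested compounds on the plate plus 3 SD, cut at about 37% in these data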
Target sequence (O43613 whole entry, looked up): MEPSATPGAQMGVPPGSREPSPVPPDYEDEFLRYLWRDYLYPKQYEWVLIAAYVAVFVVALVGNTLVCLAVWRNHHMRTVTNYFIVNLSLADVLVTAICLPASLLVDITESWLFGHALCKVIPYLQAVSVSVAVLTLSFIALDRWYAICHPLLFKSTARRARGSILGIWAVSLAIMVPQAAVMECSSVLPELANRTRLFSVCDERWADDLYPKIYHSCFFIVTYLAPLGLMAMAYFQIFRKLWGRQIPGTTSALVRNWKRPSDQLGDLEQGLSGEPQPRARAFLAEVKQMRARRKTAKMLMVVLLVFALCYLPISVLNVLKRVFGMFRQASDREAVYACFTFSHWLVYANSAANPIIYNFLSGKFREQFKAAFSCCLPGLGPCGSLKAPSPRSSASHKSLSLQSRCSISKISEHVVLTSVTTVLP
OX1R antag-2 = antagonists of human orexin 1 receptor (OX1R). Orexin/Hypocretin receptor type 1 (Homo sapiens), O43613. OX1R-expressing cells, FRET antagonist read-out. inhibition, % at 6.6 µM. 330,000 compounds, 1.8% hits; in the data active = inhibition mostly above about 38%, no sharp cut-off; inactive = mostly below about 40%
TAAR1 ag conf = human TAAR1 agonists, retest of hits, confirmation, Fluo-8 calcium fluorescence, CHO RD-HGA16 cells; shares compounds with TAAR1 ag; scaled: DMSO 0%, maximal phenethylamine 100%; activation, % at 3 µM; 2,400 compounds, 82% hits;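 active = activation above a cutoff set at the run's mean compound activation plus 3 SD, cut at about 39% in these data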
Ga16 nonsel ag = nonselective calcium mobilization agonists, CHO-Ga16 cells, counter-screen for hTAAR1 agonist project, cell-based, fluorescence, CHO-Ga16 parental line. 2,400 compounds, 50% hits. Fluo-8 calcium fluorescence; normalized to maximal ATP response, DMSO zero. activation, % at 3 µM. shares compounds with TAAR1 ag;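 active = activation above the run cutoff, the mean activation over all tested wells plus 3 SD, cut at about 12% in these data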
TAAR1 desens = TAAR1 desensitization by agonist hits, confirmation, counter-screen for TAAR1 agonist project, cell-based, fluorescence, tachyphylaxis; shares compounds with TAAR1 ag; CHO RD-HGA16 hTAAR1, Fluo-8 calcium, beta-PEA response inhibition; inhibition, % at 3 µM; 2,400 compounds, 46% hits; AID 651951, 2012;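 active = inhibition above the run cutoff, the mean inhibition of all test compounds plus 3 SD, cut at about 49% in these data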;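 note: beta-PEA stimulus applied at its EC80; loss of beta-PEA calcium signal after compound pretreatment read as receptor desensitization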
Ga16 nonsel ant = inhibition of ATP-evoked calcium response in CHO-Ga16 cells, counter-screen for TAAR1 agonist project, cell-based, fluorescence; shares compounds with TAAR1 ag; CHO-Ga16 ATP-induced calcium, Fluo-8 fluorescence; inhibition, % at 3 µM; 2,400 compounds, 39% hits;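 active = inhibition above the plate's mean compound inhibition plus 3 SD, computed per plate, cut at about 22% in these data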
A number is an active result; . = inactive; / = no result shown.

SMILES | TAAR1 ag | NTR1 ag | TAAR1 antagonist | CHO parental Ca | OX1R antag-1 | OX1R antag-2 | TAAR1 ag conf | Ga16 nonsel ag | TAAR1 desens | Ga16 nonsel ant
CC(C)CC(C(=O)NC(C)(C)C)N(Cc1ccccc1Cl)C(=O)c1snc(C(N)=O)c1N (stereo unspecified) | . | . | . | / | / | / | / | / | / | /
CSc1nc(-c2ccc(Cl)cc2)nn1S(=O)(=O)c1ccccc1 | / | . | / | . | . | . | / | . | / | .
COc1ccccc1CCn1cnc(-c2ccc(Cl)cc2)c1CC(C)C | 53 | / | 66 | / | / | / | 84 | . | 55 | .
CCCCCc1c(-c2ccc(Br)cc2)ncn1CCc1ccccc1OC | 71 | / | . | / | / | / | 74 | . | . | 25
OCCCc1nc2n(n1)C(c1ccccc1)C=C(c1ccc(F)cc1)N2 (stereo unspecified) | . | . | . | . | . | . | / | / | / | /
Cc1onc(-c2ccccc2)c1C(=O)NC(=S)NNC(=O)c1ccccc1O | 164 | . | 57 | . | . | . | 141 | 103 | 100 | 63
COc1ccc(S(=O)(=O)N2CCC(C(=O)N3CCc4ccccc4C3)CC2)cc1C | 52 | . | . | . | . | . | 76 | . | . | .
CCOCCOc1cccc(C(=O)NC(c2ccccc2)c2ccccc2)c1 | / | . | / | . | . | . | / | . | / | .
Nc1nonc1-n1nnc(C(=O)N/N=C/c2ccccc2Cl)c1-c1ccccc1 | . | . | . | . | . | . | / | / | / | /
COC(=O)C(NC(=O)c1ccccc1Cl)(Nc1ncc(S(=O)(=O)c2ccc([N+](=O)[O-])cc2)s1)C(F)(F)F (stereo unspecified) | 88 | . | . | . | . | . | 57 | 27 | . | 29
COc1ccc(CCNC(=O)CSc2nc3ccsc3c(=O)n2CC2CCC(C(=O)O)CC2)cc1OC (stereo unspecified) | . | . | . | . | . | . | / | / | / | /
O=[N+]([O-])C(=C1SCCS1)C(=C(Cl)Cl)N1CCCCC1 | . | . | . | . | . | . | / | / | / | /
Cc1nn(-c2ccccc2)c(Cl)c1C1C(C#N)=C(N)Oc2c1c(C)nn2-c1ccccc1 (stereo unspecified) | 61 | . | . | . | . | . | 58 | 34 | . | 25
CCOC(=O)[C@H]1[C@H]2COc3ccc(Br)cc3[C@@H]2N2C(=O)c3cc(OC)c(OC)cc3NC(=O)[C@@]12C | 76 | . | . | . | . | . | 101 | 44 | . | .
Cc1cccc(C(=O)NC(=S)NNC(=O)COc2ccc(Cl)cc2)c1 | 99 | . | 53 | / | / | / | 104 | 84 | 76 | 53
COc1ccc(C2CC(=O)C(c3ccc4ccccc4c3)=CN2Cc2ccccc2)cc1 (stereo unspecified) | . | / | . | / | / | / | / | / | / | /
CC(C)S(=O)(=O)N[C@@H]1c2cc3c(cc2[C@H](c2ccccc2)[C@H]1C)OCO3 | . | / | . | / | / | / | / | / | / | /
CC(C)c1ccc(N2C(=O)[C@@H]3Cc4ccccc4CN3C2=O)cc1 | 83.8 | . | 81.7 | 45.2 | . | . | 76.5 | 46.0 | 64.1 | 46.9
COCCn1c(SCC(=O)Nc2ccc(OC)cc2)nnc1-c1ccoc1C | . | . | . | . | . | . | / | / | / | /
C/C(=N\Nc1ncnc2sc(C)c(C)c12)c1ccccn1 | 135 | . | 104 | 79 | 90 | . | 95 | 95 | 84 | 86
CCOc1ccc(CN(C)CC(=O)Nc2cccc(S(=O)(=O)N(C)c3ccccc3)c2)cc1 | . | . | . | . | . | . | / | / | / | /
C=CC[C@]12C[C@@]3(O[C@H](C4CCCCC4)N=C3C[C@H](c3ccc(OC)cc3)[C@H]1C)N(Cc1ccncc1)C2=O | . | / | . | / | / | / | / | / | / | /
C[C@H](O)[C@@H]1C(=O)N2CCc3ccc(-c4ccccc4)cc3[C@@H]2C[C@@H]1N(C)C(=S)Nc1ccc(F)cc1 | 66 | / | . | / | / | / | 70 | 34 | 49 | 46
O=C(NNC(=S)NC(=O)c1ccc(Br)cc1)c1ccc([N+](=O)[O-])cc1 | 124 | . | 95 | . | . | . | 142 | 110 | 96 | 65
O=[N+]([O-])c1ccc(S(=O)(=O)NNC(=S)NCCc2ccccc2)cc1 | 52.5 | . | . | . | . | . | 56.1 | . | . | .
SMILES | TAAR1 ag | NTR1 ag | TAAR1 antagonist | CHO parental Ca | OX1R antag-1 | OX1R antag-2 | TAAR1 ag conf | Ga16 nonsel ag | TAAR1 desens | Ga16 nonsel ant
C[C@H]1[C@H](c2ccccc2)Oc2cccc(NCCc3ccccc3)c2S(=O)(=O)N1Cc1ccc(F)cc1 | 79 | / | . | / | / | / | 70 | . | . | .
Cn1c(=O)c(C(=O)NNC(=O)c2ccccc2F)c(O)c2ccccc21 | 47.9 | . | . | . | . | . | 60.4 | 42.6 | . | 22.4
CCOC(=O)Cc1nnc(NC(=O)CSc2ccc(C)cc2)s1 | 68.8 | . | . | . | . | . | 58.1 | 26.6 | . | .
Cn1c(=O)c(=O)n(C)c2cc(S(=O)(=O)CCC(=O)Nc3c(F)c(F)c(F)c(F)c3F)ccc21 | . | . | . | . | . | . | / | / | / | /
C#CCN1CC(COCCCC)Oc2cccc(Oc3ccc(C(C)(C)C)c(C)c3)c2S1(=O)=O (stereo unspecified) | . | / | . | / | / | / | / | / | / | /
Cc1cccnc1Nc1nc(-c2ccc(O)c(O)c2)cs1 | . | . | . | . | . | . | / | / | / | /
CCN(C(=O)CSc1nc(N)cc(N)n1)C1CCS(=O)(=O)C1 (stereo unspecified) | . | . | . | . | . | . | / | / | / | /
CNC(=O)C[C@H]1C(=O)N(CCc2ccccc2)C[C@@H]1c1ccc(OC)cc1 | 42 | / | . | / | / | / | 76 | . | . | .
CCCCCCCCN1C(=O)[C@@H](CC(=O)N2CCCC2)C[C@@]2(C(=O)OC)C1=C[C@H](C1CCCC1)O[C@@H]2C | . | / | . | / | / | / | / | / | / | /
O=C(NCC1CC1)c1ccc(Nc2nc3ccc(Br)cc3[nH]2)cc1 | 49 | . | 93 | . | . | . | 45 | . | 67 | .
CC(C)Cc1ccc(C(C)C(=O)Nc2nccs2)cc1 (stereo unspecified) | 105 | . | 74 | 43 | 49 | . | 103 | 50 | 81 | 50
C[C@H](O)[C@@H]1CN2CCc3ccc(-c4ccc5c(c4)OCO5)cc3[C@@H]2C[C@@H]1N(C)C(=O)c1ccco1 | . | / | . | / | / | / | / | / | / | /
O=C(OCCn1c(=S)sc2ccccc21)c1ccccc1 | . | / | . | / | / | / | / | / | / | /
Cc1ccsc1/C=N\Nc1cn[nH]c(=O)c1Cl | 74 | . | 54 | . | . | . | 87 | . | 77 | .
C(=NNc1nnn(Cc2ccccc2)n1)c1ccccc1 | 54 | / | . | / | / | / | . | . | . | .

Screening results (PubChem)
